We go through 14 molecules from ChEMBL document CHEMBL1138467, “Indomethacin amides as a novel molecular scaffold for targeting Trypanosoma cruzi sterol 14alpha-demethylase” (J Med Chem, 2009).

Assay [1] has as its target Sterol 14-alpha demethylase (Trypanosoma cruzi (strain CL Brener)) (UniProt Q7Z1V1). Briefly: Inhibitory potency at Trypanosoma cruzi CYP51 assessed as molar ratio of drug to enzyme required to slow down the reaction twofold at 1 uM enzyme concentration. A digest of the protocol: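 Reconstituted with T. brucei CPR and DLPC (TCCYP51:CPR:DLPC 1:2:50). Final mix: 1 μM TCCYP51, 50 μM [3H]-MDL in MOPS pH 7.4 with KCl, MgCl2, glycerol and an isocitrate/isocitrate dehydrogenase system. Inhibitors 1–100 μM, 5 min preincubation at 37°C, started with NADPH. Sterols by reverse-phase radio-HPLC. I/E2 is the inhibitor/enzyme molar ratio halving the initial rate.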

Assay [2] concerns the target T1, Prostaglandin G/H synthase 2 (Mus musculus) (UniProt Q05769).
T1 sequence (whole entry): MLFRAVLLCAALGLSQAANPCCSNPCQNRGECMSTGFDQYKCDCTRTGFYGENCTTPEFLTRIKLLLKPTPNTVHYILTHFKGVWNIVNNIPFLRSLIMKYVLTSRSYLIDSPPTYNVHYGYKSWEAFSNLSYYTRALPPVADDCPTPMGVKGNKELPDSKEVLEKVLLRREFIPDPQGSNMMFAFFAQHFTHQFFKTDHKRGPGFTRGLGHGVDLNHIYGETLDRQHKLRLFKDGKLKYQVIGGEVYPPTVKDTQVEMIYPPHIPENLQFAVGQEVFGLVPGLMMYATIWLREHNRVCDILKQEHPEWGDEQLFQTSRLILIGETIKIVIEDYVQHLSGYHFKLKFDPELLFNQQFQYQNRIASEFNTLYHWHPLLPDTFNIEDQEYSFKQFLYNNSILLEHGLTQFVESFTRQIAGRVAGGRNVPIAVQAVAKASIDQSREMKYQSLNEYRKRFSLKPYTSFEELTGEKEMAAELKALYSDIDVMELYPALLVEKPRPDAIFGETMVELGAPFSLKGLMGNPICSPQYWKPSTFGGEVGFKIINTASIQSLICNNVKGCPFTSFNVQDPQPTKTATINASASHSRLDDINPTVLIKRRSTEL
Briefly: Inhibitory potency at mouse COX2 assessed as molar ratio of drug to enzyme required to slow down the reaction twofold at 0.1 uM enzyme concentration. A digest of the protocol:
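Mouse cyclooxygenase-2 at 100 nM final concentration. Potency is expressed as the inhibitor/enzyme molar ratio giving a two-fold decrease in the initial rate of catalysis (I/E2).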

The target in assay [3] is Sterol 14-alpha demethylase (Trypanosoma cruzi (strain CL Brener), UniProt Q7Z1V1). Kind of assay: Binding affinity to Trypanosoma cruzi CYP51 expressed in Escherichia coli by spectral titration.
Assay [4] deals with Trypanosoma cruzi. Briefly: Antitrypanosomal activity against Trypanosoma cruzi amastigotes in cardiomyocytes. It counts as functional. A digest of the protocol:
(§1)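 Trypomastigotes (10^6) were pre-exposed for 30 min to inhibitor in DMSO (1–50 μM) or DMSO control. They then infected rat cardiomyocyte monolayers in triplicate at 10 parasites/cell for 2 h. Unbound parasites were removed and cells were grown in DMEM/10% FBS for 72 h. Parasites per 200 cells and % infection were counted on Giemsa-stained monolayers. Results are mean ± SD, with Student t test.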

In assay [5] the test system is Trypanosoma cruzi. Briefly: Antitrypanosomal activity against Trypanosoma cruzi trypomastigotes in cardiomyocytes. It is filed as functional, organism-based. A digest of the protocol: as §1
In assay [6] the test system is Trypanosoma cruzi. Briefly: Antitrypanosomal activity against Trypanosoma cruzi epimastigotes assessed as blocking of cellular sterol composition at 50 uM after 24 hrs.
Assay [7] concerns Trypanosoma cruzi. Kind of assay: Antitrypanosomal activity against Trypanosoma cruzi trypomastigotes in cardiomyocytes at 10 uM after 72 hrs. It is filed as functional, organism-based. A digest of the protocol:
as §1

In assay [8] the test system is Trypanosoma cruzi. Briefly: Antitrypanosomal activity against Trypanosoma cruzi trypomastigote in cardiomyocytes assessed as decrease in intracellular parasites at 20 uM after 72 hrs. It is filed as functional, organism-based. A digest of the protocol: as §1

The term Kd denotes the concentration at which binding is half-saturated. Higher therefore signals a looser complex.

Active and inactive are the calls of the source. No cut-off for these calls is given here.

Chain of Sterol 14-alpha demethylase (Trypanosoma cruzi (strain CL Brener)) (Q7Z1V1 whole entry, looked up): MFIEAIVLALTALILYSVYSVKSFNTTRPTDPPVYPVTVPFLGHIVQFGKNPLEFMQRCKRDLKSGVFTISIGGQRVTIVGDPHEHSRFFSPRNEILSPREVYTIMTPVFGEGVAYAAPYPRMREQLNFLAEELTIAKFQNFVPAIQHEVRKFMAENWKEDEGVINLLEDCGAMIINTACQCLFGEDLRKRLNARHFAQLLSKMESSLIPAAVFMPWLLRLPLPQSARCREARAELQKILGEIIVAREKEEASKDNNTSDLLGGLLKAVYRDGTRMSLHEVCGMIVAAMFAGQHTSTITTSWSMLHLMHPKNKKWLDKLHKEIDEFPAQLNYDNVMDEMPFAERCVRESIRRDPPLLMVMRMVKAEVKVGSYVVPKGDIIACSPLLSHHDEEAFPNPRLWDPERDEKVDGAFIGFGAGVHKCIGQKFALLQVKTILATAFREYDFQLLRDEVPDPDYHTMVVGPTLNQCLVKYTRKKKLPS
Chain of Sterol 14-alpha demethylase (Q7Z1V1 whole entry): as the sequence (Q7Z1V1 whole entry, looked up) above

As for `COc1ccc2c(c1)c(CC(=O)Nc1cccnc1)c(C)n2C(=O)c1ccc(Cl)cc1`, the Ratio in assay [1] turned out to be 9.1; in assay [2] it was 2.1. Binding in assay [3] was put at a Kd of 290 nM.
Turning to `COc1ccc2c(c1)c(CC(=O)Nc1ccccn1)c(C)n2C(=O)c1ccc(Cl)cc1`, the Ratio in assay [1] worked out at 11; in assay [2], 2.1. The same molecule showed a Kd in assay [3] of 3300 nM.
Consider `COc1ccc2c(c1)c(CC(=O)NCCc1cccnc1)c(C)n2C(=O)c1ccc(Cl)cc1`, for which the EC50 with Trypanosoma cruzi [4] (read-out: ED50 (the source's name)) is less than 1000 nM. In the assay with Trypanosoma cruzi [5], the Activity entry was “Dose-dependent effect”. The Ratio in assay [1] came to 6.3. For the same molecule, binding in assay [3] was characterised by a dissociation constant (Kd) of 2310 nM. Further, the result with Trypanosoma cruzi [6] was Active.
Regarding `COc1ccc2c(c1)c(CC(=O)Nc1ncccn1)c(C)n2C(=O)c1ccc(Cl)cc1`, the values for the Ratio in assay [1] and in assay [2] were 15 and 3.6, respectively.
Regarding `COc1ccc2c(c1)c(CC(=O)NC(C)c1ccncc1)c(C)n2C(=O)c1ccc(Cl)cc1` (stereo unspecified), the Ratio in assay [1] was determined as 8.5; in assay [2], 1.7. In addition, the Kd in assay [3] was determined as 370 nM.
Consider `O=C(Nc1ccncc1)C1c2ccccc2Oc2ccccc21`, for which the Ratio in assay [1] came to 14. The Kd in assay [3] worked out at 750 nM.
`CCC(C(=O)Nc1ccncc1)c1ccccc1` (stereo unspecified): the Ratio in assay [1] was found to be 10. In addition, the Kd in assay [3] is 440 nM.
Turning to `COc1ccc2c(c1)c(CC(=O)NCCc1cccc(Cl)c1)c(C)n2C(=O)c1ccc(Cl)cc1`, the outcome with Trypanosoma cruzi [7] and in the assay on Trypanosoma cruzi [8] was Active. Also, the Ratio in assay [1] and in assay [2] was less than 1 in each case. The molecule further yielded a Kd in assay [3] of 360 nM.
Consider `COc1ccc2c(c1)c(CC(=O)NCc1ccccn1)c(C)n2C(=O)c1ccc(Cl)cc1`, for which the Activity result in the assay with Trypanosoma cruzi [4] and with Trypanosoma cruzi [5] was “Dose-dependent effect” each time. Moreover, the results for the Ratio in assay [1] and in assay [2] were 13 and more than 10, respectively. Binding in assay [3] was put at a Kd of 7600 nM.
For the molecule `COc1ccc2c(c1)c(CC(=O)NCc1ccc(C(F)(F)F)nc1)c(C)n2C(=O)c1ccc(Cl)cc1`, the Ratio was 7.7 in assay [1] and less than 1 in assay [2].
Consider `COc1ccc2c(c1)c(CC(=O)NCc1ccncc1)c(C)n2C(=O)c1ccc(Cl)cc1`, for which the Ratio in assay [1] and in assay [2] was 10 in each case. Besides, in assay [3], the dissociation constant (Kd) came to 540 nM.
For the molecule `COc1ccc2c(c1)c(CC(=O)NCC(C)c1ccccc1)c(C)n2C(=O)c1ccc(Cl)cc1` (stereo unspecified), the outcome in the assay with Trypanosoma cruzi [7] and in the assay with Trypanosoma cruzi [8] was Active. Further, the Ratio in assay [1] is less than 1; in assay [2] it was more than 40. Further, the dissociation constant Kd in assay [3] worked out at 150 nM.
As to `CC1CCC(C(=O)NC(Cc2c[nH]c3ccccc23)C(=O)Nc2ccncc2)CC1` (stereo unspecified), the Activity result with Trypanosoma cruzi [4] and with Trypanosoma cruzi [5] was “Dose-dependent effect” each time.
Consider `COc1ccc2c(c1)c(CC(=O)NCc1ccc(Cl)nc1)c(C)n2C(=O)c1ccc(Cl)cc1`, for which the Activity entry with Trypanosoma cruzi [4] and in the assay on Trypanosoma cruzi [5] was “Dose-dependent effect” in each case. Moreover, the Ratio is 4.2 in assay [1] and less than 1 in assay [2].
